Data reported in ChEMBL document CHEMBL1147807, “Identification of 2-acylaminothiophene-3-carboxamides as potent inhibitors of FLT3” (Bioorg Med Chem Lett, 2006).

Assays:
[1] = target: Tyrosine-protein kinase BTK (Homo sapiens) (UniProt Q06187); test: Inhibition of human BTK kinase at 3 uM in presence of 10 uM ATP
How it was run: (§1)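 Selectivity panel run at a single compound concentration of 3 µM with 10 µM ATP. Read-out is % inhibition of each kinase. Values are averages of duplicate experiments.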

[2] = target: Mitogen-activated protein kinase 10 (Homo sapiens) (UniProt P53779); test: Inhibition of human JNK3 at 3 uM in presence of 10 uM ATP; how it was run: as §1
Sequence of Mitogen-activated protein kinase 10 (Homo sapiens) (P53779 whole entry): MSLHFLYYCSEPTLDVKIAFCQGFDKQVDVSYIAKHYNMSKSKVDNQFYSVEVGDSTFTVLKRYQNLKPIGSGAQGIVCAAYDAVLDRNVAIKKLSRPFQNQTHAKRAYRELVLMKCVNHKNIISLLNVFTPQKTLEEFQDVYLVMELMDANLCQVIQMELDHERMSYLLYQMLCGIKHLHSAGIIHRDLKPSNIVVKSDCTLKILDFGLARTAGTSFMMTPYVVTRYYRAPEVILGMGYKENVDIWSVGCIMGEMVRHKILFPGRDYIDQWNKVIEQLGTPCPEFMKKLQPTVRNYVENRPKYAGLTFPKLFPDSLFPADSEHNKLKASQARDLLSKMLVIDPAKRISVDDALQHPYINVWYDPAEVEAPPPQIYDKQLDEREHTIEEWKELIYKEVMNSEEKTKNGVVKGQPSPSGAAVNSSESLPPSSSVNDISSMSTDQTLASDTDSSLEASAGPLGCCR

[3] = target: BDNF/NT-3 growth factors receptor (Homo sapiens) (UniProt Q16620); test: Inhibition of human TrkB at 3 uM in presence of 10 uM ATP; how it was run: as §1
Sequence of BDNF/NT-3 growth factors receptor (Homo sapiens) (Q16620 32-822 limits assumed): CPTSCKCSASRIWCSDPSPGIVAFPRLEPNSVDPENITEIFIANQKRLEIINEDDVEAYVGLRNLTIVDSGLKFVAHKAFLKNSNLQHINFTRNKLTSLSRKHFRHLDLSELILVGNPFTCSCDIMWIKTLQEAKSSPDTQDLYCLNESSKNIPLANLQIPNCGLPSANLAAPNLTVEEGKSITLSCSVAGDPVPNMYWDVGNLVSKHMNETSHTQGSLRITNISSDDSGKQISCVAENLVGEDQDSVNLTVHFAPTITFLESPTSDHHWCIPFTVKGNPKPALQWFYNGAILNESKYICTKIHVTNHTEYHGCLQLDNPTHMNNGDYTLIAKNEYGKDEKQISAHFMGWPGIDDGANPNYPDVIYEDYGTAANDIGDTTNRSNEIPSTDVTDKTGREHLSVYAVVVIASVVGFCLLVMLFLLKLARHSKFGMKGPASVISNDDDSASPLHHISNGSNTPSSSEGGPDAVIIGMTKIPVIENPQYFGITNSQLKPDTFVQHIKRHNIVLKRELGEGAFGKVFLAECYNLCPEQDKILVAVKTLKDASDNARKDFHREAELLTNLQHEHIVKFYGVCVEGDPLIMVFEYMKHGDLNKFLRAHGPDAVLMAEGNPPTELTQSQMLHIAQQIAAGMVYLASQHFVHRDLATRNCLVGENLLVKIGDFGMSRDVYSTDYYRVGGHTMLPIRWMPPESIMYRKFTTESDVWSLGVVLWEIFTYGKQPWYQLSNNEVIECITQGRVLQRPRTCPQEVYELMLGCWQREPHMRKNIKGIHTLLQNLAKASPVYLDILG

[4] = target: Tyrosine-protein kinase Fyn (Homo sapiens) (UniProt P06241); test: Inhibition of human Fyn at 3 uM in presence of 10 uM ATP; how it was run: as §1
Sequence of Tyrosine-protein kinase Fyn (Homo sapiens) (P06241 2-537 limits assumed): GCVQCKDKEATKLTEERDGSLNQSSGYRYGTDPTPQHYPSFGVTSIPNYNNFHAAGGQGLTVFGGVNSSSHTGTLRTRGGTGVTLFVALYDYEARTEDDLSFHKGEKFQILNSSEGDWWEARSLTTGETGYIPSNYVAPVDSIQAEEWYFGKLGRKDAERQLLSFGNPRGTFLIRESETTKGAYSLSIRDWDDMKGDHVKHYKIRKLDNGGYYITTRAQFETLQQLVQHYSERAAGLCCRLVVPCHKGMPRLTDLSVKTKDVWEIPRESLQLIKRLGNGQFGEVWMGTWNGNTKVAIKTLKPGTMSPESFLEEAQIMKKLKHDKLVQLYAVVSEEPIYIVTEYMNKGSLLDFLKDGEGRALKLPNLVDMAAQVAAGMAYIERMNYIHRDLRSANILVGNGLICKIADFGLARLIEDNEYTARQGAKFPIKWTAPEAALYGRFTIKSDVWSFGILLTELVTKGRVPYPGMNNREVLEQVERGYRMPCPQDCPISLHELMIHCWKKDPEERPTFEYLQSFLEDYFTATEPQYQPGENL

[5] = target: Tyrosine-protein kinase receptor UFO (Homo sapiens) (UniProt P30530); test: Inhibition of human Axl kinase at 3 uM in presence of 10 uM ATP; how it was run: as §1
Sequence of Tyrosine-protein kinase receptor UFO (Homo sapiens) (P30530 whole entry): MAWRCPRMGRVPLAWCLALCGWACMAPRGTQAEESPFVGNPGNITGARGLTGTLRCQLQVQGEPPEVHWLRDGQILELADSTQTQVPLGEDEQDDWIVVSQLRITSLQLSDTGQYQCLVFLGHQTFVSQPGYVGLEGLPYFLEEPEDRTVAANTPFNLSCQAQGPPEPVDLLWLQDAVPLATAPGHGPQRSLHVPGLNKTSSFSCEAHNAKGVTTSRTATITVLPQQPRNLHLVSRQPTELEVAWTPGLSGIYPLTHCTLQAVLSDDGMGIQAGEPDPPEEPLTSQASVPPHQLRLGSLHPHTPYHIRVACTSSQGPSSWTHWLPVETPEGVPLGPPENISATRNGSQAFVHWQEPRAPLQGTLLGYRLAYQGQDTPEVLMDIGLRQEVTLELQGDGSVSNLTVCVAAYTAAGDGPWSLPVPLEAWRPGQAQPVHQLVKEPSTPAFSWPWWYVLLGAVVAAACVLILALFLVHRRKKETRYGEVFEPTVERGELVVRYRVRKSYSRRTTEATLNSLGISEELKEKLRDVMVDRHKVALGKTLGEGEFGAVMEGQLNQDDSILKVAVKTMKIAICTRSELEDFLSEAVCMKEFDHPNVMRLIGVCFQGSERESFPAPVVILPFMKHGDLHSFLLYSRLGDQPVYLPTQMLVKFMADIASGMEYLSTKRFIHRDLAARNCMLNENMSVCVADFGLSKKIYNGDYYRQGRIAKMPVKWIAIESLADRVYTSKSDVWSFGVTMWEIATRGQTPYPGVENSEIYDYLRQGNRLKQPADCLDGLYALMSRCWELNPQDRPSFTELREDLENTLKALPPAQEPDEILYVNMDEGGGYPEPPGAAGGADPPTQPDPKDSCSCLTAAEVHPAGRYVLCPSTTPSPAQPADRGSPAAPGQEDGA

[6] = organism: Rattus norvegicus; test: Inhibition of rat AMPK at 3 uM in presence of 10 uM ATP; how it was run: as §1
[7] = target: T1, Receptor-type tyrosine-protein kinase FLT3 (Homo sapiens, UniProt P36888); test: Inhibition of FLT3
T1 sequence (P36888 whole entry): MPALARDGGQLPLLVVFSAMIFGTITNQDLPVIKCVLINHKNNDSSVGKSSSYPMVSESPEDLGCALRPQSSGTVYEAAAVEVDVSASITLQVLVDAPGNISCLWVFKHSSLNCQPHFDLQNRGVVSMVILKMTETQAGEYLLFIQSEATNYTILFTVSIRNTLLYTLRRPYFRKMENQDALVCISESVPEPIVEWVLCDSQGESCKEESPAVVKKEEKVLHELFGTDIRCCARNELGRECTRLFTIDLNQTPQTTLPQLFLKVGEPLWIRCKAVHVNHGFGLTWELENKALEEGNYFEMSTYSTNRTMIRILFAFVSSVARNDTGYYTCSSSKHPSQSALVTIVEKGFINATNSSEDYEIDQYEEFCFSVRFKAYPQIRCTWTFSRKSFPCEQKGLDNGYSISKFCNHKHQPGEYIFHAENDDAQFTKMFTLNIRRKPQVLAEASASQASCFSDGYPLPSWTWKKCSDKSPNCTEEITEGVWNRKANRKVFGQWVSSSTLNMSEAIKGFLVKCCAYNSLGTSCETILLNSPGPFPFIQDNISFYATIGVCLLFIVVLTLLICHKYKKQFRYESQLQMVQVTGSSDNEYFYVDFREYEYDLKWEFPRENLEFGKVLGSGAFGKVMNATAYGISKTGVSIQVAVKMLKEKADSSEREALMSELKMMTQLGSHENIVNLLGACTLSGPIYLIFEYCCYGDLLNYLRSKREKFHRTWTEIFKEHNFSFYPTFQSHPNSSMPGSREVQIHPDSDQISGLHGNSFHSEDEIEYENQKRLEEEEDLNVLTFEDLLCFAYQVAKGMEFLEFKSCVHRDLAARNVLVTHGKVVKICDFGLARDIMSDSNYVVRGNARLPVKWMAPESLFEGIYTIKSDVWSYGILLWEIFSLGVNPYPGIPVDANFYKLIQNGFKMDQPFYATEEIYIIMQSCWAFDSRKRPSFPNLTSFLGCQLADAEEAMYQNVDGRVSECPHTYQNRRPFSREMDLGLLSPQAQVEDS

[8] = tested on: MV4-11; test: Antiproliferative activity against human MV4-11 cells
[9] = target: Tyrosine-protein kinase Lyn (Homo sapiens) (UniProt P07948); test: Inhibition of human Lyn at 3 uM in presence of 10 uM ATP; how it was run: as §1
Sequence of Tyrosine-protein kinase Lyn (Homo sapiens) (P07948 2-512 limits assumed): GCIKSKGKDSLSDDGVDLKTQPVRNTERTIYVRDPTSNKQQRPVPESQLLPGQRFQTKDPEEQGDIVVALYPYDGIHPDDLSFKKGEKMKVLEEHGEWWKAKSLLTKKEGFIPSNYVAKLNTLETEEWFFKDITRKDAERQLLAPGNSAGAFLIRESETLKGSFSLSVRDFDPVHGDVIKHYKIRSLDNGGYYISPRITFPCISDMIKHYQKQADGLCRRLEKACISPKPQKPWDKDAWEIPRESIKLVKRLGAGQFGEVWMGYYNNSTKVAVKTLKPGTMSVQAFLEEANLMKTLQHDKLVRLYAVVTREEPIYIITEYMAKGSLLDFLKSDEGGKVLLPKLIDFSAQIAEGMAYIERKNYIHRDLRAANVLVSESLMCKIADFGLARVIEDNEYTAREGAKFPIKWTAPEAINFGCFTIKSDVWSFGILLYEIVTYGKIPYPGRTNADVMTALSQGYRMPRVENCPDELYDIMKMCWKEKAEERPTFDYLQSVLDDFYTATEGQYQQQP

[10] = target: Hepatocyte growth factor receptor (Homo sapiens) (UniProt P08581); test: Inhibition of human Met at 3 uM in presence of 10 uM ATP; how it was run: as §1
Sequence of Hepatocyte growth factor receptor (Homo sapiens) (P08581 whole entry): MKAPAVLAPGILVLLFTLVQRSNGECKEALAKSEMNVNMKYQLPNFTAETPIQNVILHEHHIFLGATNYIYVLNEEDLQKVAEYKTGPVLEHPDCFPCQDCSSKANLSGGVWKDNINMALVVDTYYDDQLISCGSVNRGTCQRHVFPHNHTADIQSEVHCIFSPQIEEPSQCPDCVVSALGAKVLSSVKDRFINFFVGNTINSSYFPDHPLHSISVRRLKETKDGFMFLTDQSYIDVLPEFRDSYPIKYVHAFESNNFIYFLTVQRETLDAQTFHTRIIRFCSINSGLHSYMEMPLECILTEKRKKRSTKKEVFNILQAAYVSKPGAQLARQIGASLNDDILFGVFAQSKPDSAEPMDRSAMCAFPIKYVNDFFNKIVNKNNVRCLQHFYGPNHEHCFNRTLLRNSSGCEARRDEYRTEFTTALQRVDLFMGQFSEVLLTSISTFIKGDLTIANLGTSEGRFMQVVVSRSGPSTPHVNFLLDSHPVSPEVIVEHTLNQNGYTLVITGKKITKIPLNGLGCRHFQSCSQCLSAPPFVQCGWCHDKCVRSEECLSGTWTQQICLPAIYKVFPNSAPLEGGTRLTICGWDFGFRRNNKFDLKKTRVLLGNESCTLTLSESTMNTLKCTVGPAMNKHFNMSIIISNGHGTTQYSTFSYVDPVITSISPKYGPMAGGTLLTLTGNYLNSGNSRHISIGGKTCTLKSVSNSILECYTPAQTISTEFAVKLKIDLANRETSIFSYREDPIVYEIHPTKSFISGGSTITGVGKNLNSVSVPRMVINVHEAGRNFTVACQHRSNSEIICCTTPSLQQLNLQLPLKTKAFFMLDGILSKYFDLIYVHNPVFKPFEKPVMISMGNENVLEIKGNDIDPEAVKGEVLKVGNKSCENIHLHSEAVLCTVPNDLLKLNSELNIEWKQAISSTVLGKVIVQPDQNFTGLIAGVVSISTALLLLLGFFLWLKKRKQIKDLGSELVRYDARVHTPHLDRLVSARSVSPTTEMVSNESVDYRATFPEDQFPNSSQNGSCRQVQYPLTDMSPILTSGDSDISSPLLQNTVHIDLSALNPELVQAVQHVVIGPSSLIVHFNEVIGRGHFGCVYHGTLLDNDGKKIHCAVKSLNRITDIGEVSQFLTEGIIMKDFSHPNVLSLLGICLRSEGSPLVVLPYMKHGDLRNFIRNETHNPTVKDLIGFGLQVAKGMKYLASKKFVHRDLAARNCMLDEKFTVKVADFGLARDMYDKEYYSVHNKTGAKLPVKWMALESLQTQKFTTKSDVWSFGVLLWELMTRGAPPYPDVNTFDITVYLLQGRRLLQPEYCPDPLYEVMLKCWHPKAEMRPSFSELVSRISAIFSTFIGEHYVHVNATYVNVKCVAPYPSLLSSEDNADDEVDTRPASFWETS

[11] = target: Tyrosine-protein kinase ABL2 (Homo sapiens) (UniProt P42684); test: Inhibition of human Arg kinase at 3 uM in presence of 10 uM ATP; how it was run: as §1
[12] = target: Glycogen synthase kinase-3 beta (Homo sapiens) (UniProt P49841); test: Inhibition of human GSK3-beta at 3 uM in presence of 10 uM ATP; how it was run: as §1
Sequence of Glycogen synthase kinase-3 beta (Homo sapiens) (P49841 whole entry, looked up): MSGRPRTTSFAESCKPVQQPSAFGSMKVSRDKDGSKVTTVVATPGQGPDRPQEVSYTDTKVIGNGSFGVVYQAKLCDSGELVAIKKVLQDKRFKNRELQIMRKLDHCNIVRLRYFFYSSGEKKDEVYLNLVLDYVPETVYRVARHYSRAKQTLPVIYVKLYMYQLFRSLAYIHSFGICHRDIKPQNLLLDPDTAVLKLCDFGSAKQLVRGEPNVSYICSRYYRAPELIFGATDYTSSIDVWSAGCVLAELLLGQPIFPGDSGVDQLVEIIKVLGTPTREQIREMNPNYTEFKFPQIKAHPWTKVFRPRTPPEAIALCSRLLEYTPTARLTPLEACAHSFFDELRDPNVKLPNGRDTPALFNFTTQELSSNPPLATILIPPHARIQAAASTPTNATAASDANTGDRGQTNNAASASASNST

[13] = target: T2, Serine/threonine-protein kinase D1 (Homo sapiens) (UniProt Q15139); test: Inhibition of human PKC mu at 3 uM in presence of 10 uM ATP; how it was run: as §1
T2 sequence (whole entry): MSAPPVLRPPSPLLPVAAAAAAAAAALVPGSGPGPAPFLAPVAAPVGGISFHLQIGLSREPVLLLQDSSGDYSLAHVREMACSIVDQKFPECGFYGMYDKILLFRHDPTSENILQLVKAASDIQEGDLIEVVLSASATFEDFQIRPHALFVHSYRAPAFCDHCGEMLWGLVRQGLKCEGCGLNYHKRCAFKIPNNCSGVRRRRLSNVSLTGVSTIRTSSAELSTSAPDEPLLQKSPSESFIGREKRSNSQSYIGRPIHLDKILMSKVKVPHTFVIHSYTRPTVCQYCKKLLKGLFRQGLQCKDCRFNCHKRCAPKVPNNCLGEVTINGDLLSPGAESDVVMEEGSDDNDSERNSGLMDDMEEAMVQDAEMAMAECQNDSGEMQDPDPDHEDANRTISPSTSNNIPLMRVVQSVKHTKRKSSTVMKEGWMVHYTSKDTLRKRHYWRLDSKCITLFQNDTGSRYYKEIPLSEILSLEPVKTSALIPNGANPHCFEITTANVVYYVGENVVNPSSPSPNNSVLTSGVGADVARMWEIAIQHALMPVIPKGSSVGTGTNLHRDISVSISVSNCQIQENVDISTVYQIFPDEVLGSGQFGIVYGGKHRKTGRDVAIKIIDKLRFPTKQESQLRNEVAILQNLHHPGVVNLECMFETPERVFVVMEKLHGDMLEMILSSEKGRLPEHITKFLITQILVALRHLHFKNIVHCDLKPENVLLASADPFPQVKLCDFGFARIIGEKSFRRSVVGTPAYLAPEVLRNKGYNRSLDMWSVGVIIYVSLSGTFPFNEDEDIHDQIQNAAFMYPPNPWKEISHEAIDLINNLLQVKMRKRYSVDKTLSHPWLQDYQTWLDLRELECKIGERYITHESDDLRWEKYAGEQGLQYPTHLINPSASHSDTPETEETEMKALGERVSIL

Compound `COc1ccc(C(=O)Nc2sc3c(c2C(N)=O)CCCC3)cc1OC` has an inhibition [1] of 14%, an inhibition [2] of -6% and an inhibition [3] of 39%. The inhibition [4] was 33%, the inhibition [5] was -10% and the inhibition [6] was -4%. It also gave an IC50 [7] of 42 nM, an IC50 [8] of 340 nM and an inhibition [9] of 21%. It also gave an inhibition [10] of 13%, an inhibition [11] of 49% and an inhibition [12] of -2%. The inhibition [13] was 3%.
